From ChEMBL document CHEMBL3244217, “Metabolism of cis-delta4-15(S)-15-methylprostaglandin F1alpha methyl ester in the rat” (J Med Chem, 1978) come the findings set out here.

Design in all cases: dose 0.28 mg/kg, route oral
Data set [1] has as its system Rattus norvegicus. Briefly: Drug level in Sprague-Dawley rat treated with [3H]-cis-delta4-15(S)-15-methylprostaglandin F1alpha methyl ester at 0.28 mg/kg, po assessed compound formation. It counts as ADME, organism-based. To be noted: in vivo.
Data set [2] concerns Rattus norvegicus. The data set is described as follows: Drug metabolism in Sprague-Dawley rat assessed as metabolite 5 ((4aR,5R,6R,7aS)-6-hydroxy-5-((S)-3-hydroxy-3-methyloct-1-enyl)hexahydrocyclopenta[b]pyran-2(3H)-one) formation at 0.28 mg/kg, po administered as single dose. The data set is classed as ADME, organism-based. To be noted: in vivo. Summed up: (§1)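 Urine was extracted on an Amberlite XAD-2 column and partially purified by silicic acid chromatography. Components were then separated by reversed-phase partition chromatography on Sephadex LH-20 (isooctyl alcohol–chloroform–methanol–water, 15:15:114:86), collecting 9-mL fractions. Identification used GC with radioactivity monitoring (3.8% UCW-98, 200 °C) and GC-MS of methyl ester, O-methoxime and trimethylsilyl derivatives; silylation was at 50 °C for 1 h.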

Data set [3] can be described thus: Drug excretion in Sprague-Dawley rat urine at 0.28 mg/kg, po administered as single dose within 74 hrs relative to control. It counts as ADME, organism-based. To be noted: read-out: Drug excretion. Summed up:
(§2)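 Four female Sprague-Dawley rats (Upjohn strain), about 200 g, were fasted overnight and each given one 0.28-mg oral dose of tritium-labeled drug (1.24 × 10^7 dpm) in distilled water by gastric tube. They were then kept in metabolism cages with free food and water, and urine and feces were collected at intervals. Radioactivity was read by liquid scintillation with external-standard quench correction. Urine aliquots (0.2 mL) were counted directly; feces were homogenized in water and aliquots dried and combusted before counting.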

A short description of data set [4]: Drug excretion in Sprague-Dawley rat feces at 0.28 mg/kg, po administered as single dose within 74 hrs relative to control. The data set is classed as ADME, organism-based. To be noted: faeces, read-out: Drug excretion. In outline:
as §2

Data set [5] relates to Rattus norvegicus. The data set is described as follows: Toxicity in Sprague-Dawley rat assessed as depression at 0.28 mg/kg, po up to 1 to 3 days. The data set is classed as organism-based. Conditions: in vivo. Summed up: (§3)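 Fifteen rats were kept in metabolism cages for 17 days. Each morning they received an oral dose of 0.25 mg of tritium-labelled drug (1 × 10^7 dpm). The animals were watched for side effects, including depression, diarrhoea, faecal staining of the abdomen and mortality, over the chronic dosing period.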

The subject of data set [6] is Rattus norvegicus. Briefly: Toxicity in Sprague-Dawley rat assessed as diarrhea at 0.28 mg/kg, po up to 1 to 3 days. The data set is classed as organism-based. To be noted: in vivo. Summed up: as §3
Data set [7] has as its system Rattus norvegicus. The data set is described as follows: Toxicity in Sprague-Dawley rat assessed as fecal stained abdominal area at 0.28 mg/kg, po up to 1 to 3 days. It counts as organism-based, Abdomen. To be noted: in vivo. Summed up:
as §3

For data set [8], the system named is Rattus norvegicus. Briefly: Toxicity in Sprague-Dawley rat assessed as mortality at 0.28 mg/kg, po. Conditions: in vivo. The data set is classed as organism-based. Summed up: as §3
The test system of data set [9] is Rattus norvegicus. Briefly: Toxicity in Sprague-Dawley rat assessed as depression at 0.28 mg/kg, po after 3 days. It counts as organism-based. To be noted: in vivo, 72 h.
For data set [10], the system named is Rattus norvegicus. The data set is described as follows: Toxicity in Sprague-Dawley rat assessed as diarrhea at 0.28 mg/kg, po after 3 days. Conditions: in vivo, 72 h. It counts as organism-based.
The subject of data set [11] is Rattus norvegicus. Briefly: Toxicity in Sprague-Dawley rat assessed as fecal stained abdominal area at 0.28 mg/kg, po after 3 days. It counts as organism-based, Abdomen. Conditions: in vivo, 72 h.
The test system of data set [12] is Rattus norvegicus. Briefly: Drug metabolism in Sprague-Dawley rat assessed as metabolite 2 (cis-delta4-15-methylprostaglandin F1alpha) formation at 0.28 mg/kg, po administered as single dose. Conditions: in vivo. The data set is classed as ADME, organism-based. In outline:
as §1

Data set [13] concerns Rattus norvegicus. The data set is described as follows: Drug metabolism in Sprague-Dawley rat assessed as metabolite 3 (15-methyl-2,3-dinorprostaglandin F1alpha) formation at 0.28 mg/kg, po administered as single dose. It counts as ADME, organism-based. Conditions: in vivo. Summed up:
as §1

The subject of data set [14] is Rattus norvegicus. Briefly: Drug metabolism in Sprague-Dawley rat assessed as metabolite 4 (15-methyl-2,3,4,5-tetranorprostaglandin F1alpha) formation at 0.28 mg/kg, po administered as single dose. It counts as ADME, organism-based. Conditions: in vivo. Summed up:
as §1

For `CCCCC[C@](C)(O)/C=C/[C@@H]1[C@@H](CCCCC(=O)O)[C@@H](O)C[C@H]1O`, the Drug metabolism result in the data set on Rattus norvegicus [1] is “metabolite_detected”.
On the same count and under the same terms, the same measure for `CCCCC[C@](C)(O)/C=C/[C@@H]1[C@@H](CCC(=O)O)[C@@H](O)C[C@H]1O`: “metabolite_detected”; for `CCCCC[C@](C)(O)/C=C/[C@@H]1[C@H]2CCC(=O)O[C@H]2C[C@H]1O`: “metabolite_detected”.
Turning to `[3H]O[C@H]1C[C@@H](O)[C@H](/C=C/[C@@](C)(O)CCCCC)[C@H]1CC/C=C\CCC(=O)OC`, the Drug metabolism result in the data set with Rattus norvegicus [2], in the data set with Rattus norvegicus [12], with Rattus norvegicus [13] and in the data set on Rattus norvegicus [14] was “metabolite_detected” in each case. Further, the dose excreted at 74 h in [3] was 30%; in data set [4] it was 38%. The Activity entry was “Toxic” with Rattus norvegicus [5]; “Toxic” in the data set with Rattus norvegicus [6]; “Toxic” in the data set with Rattus norvegicus [7]; “Non-toxic” with Rattus norvegicus [8]; “Non-toxic” in the data set with Rattus norvegicus [9]; “Non-toxic” with Rattus norvegicus [10]. For the same molecule, the Activity result in the data set on Rattus norvegicus [11] is given as “Non-toxic”.
As for `CCCCC[C@](C)(O)/C=C/[C@@H]1[C@@H](CC/C=C\CCC(=O)O)[C@@H](O)C[C@H]1O`, the Drug metabolism result in the data set on Rattus norvegicus [1] is on record as “metabolite_detected”.
